Assay results from different studies.
Protocols differ between the studies behind these lines.
Target: Receptor tyrosine-protein kinase erbB-2 (ERBB2, Homo sapiens, UniProt P04626)

The remaining signal of `Nc1ncnc2occ(-c3ccc(NC(=O)Nc4cc(C(F)(F)F)ccc4F)cc3)c12` is reported as 0% (cell-free assay, inhibitor; 20 µM).
`Oc1ccc(-c2nc(-c3ccncc3)c(-c3ccc(F)cc3)[nH]2)cc1` has a remaining signal of 95.5% (cell-free assay; 0.5 µM).
For `Cc1noc([C@H]2C[C@@H](c3ccc(C(F)(F)F)cc3)CN(C(=O)N3CCS(=O)(=O)C3)C2)n1`, the remaining binding was 100% (cell-free assay, competition with immobilised ligand; 1 µM).
For `C#Cc1cccc(Nc2ncnc3cc(OCCOC)c(OCCOC)cc23)c1`, the remaining signal was 52.8% (cell-free assay; 0.5 µM).
The remaining binding of `Cn1nc(C(F)(F)F)cc1-c1cnc(N2CCc3cc(S(=O)(=O)Nc4c(F)cc(Cl)cc4F)cc(N4CCCC4=O)c32)nc1` is reported as 79% (cell-free assay, competition with immobilised ligand; 1 µM).
The inhibition of `C=CC(=O)Nc1cc(Nc2nccc(Nc3cc(Cl)c(F)cc3C(C)(C)O)n2)c(OC)cc1N1CC[C@@H](N(C)C)C1` is reported as 73% (enzyme activity, inhibitor; 1 µM).
The remaining signal of `CC#CC(=O)Nc1cc2c(Nc3ccc(F)c(Cl)c3)ncnc2cn1` is reported as 2.36% (cell-free assay; 0.5 µM).
With `CS(=O)(=O)Nc1cccc(-c2csc(NC(=O)CSc3nc4nccnc4c(=O)n3CCc3ccccc3)n2)c1` the inhibition was -12% (enzyme activity, inhibitor; 10 µM).
`O=C(Nc1cnn(-c2csc(C(=O)NC3COC3)c2)c1)Nc1c(F)cccc1Cl` gave a remaining activity of 97% (enzyme activity, inhibitor; 5 µM).
`N#Cc1ccc(Nc2ccc3[nH]c(=O)[nH]c3c2)c(Cl)c1` gave a remaining binding of 100% (cell-free assay, competition with immobilised ligand; 1 µM).
The remaining signal of `Cc1ccc(NC(=O)c2ccc(CN3CCN(C)CC3)cc2)cc1Nc1nc(-c2cccnc2)cs1` is reported as 103% (cell-free assay; 0.5 µM).
`CS(=O)(=O)N1CCCC(NC(=O)[C@H](CCC2CCCCC2)NC(=O)c2ccc(CNc3ncnc4c3nnn4-c3ccccc3)cc2)C1` (stereo partly shown) has a remaining binding of 100% (cell-free assay, competition with immobilised ligand; 0.1 µM).
With `CC(C)(C)c1nc(-c2cccc(NS(=O)(=O)c3c(F)cccc3F)c2F)c(-c2ccnc(N)n2)s1` the remaining activity was 96% (enzyme activity, inhibitor, radiometric; 1 µM).
`O=C(NS(=O)(=O)c1ccc(NCC2CCOCC2)c([N+](=O)[O-])c1)c1ccc(N2CCN(Cc3ccc(C(F)(F)F)cc3-c3ccc(Cl)cc3)CC2)cc1Oc1cnc2[nH]ccc2c1` has a remaining binding of 100% (cell-free assay, competition with immobilised ligand; 1 µM).
`Cc1cnc(NC2CCOCC2)nc1-n1cnc(C(=O)NC(CN)c2cc(F)cc(Cl)c2)c1` (stereo not shown) has a remaining activity of 100% (enzyme activity, inhibitor, radiometric; 1 µM).
`COc1cc(Cl)c(C(=O)N[C@@H](CN[C@H]2CC[C@@H](N)CC2)Cc2ccc(C#N)cc2)cc1-c1ccc(CN[C@H](C)c2ccc(C)cc2)o1` gave a remaining activity of 91% (enzyme activity, inhibitor; 1 µM).
The remaining signal of `COc1cc2c(N3CCN(C(=O)Nc4ccc(OC(C)C)cc4)CC3)ncnc2cc1OCCCN1CCCCC1` is reported as 104% (cell-free assay; 0.5 µM).
With `Cc1cc(NC(=O)c2cccc3cc(-c4cccc5[nH]nc(N)c45)ccc23)ccc1F` the activity vs control was 108% (enzyme activity, inhibitor; 0.1 µM).
The remaining signal of `N#CCCc1ccc2c(c1)-c1[nH]c3ccc([N+](=O)[O-])cc3c1CC(=O)N2` is reported as 98.6% (cell-free assay; 0.5 µM).
`CCCOc1ccc([C@H]2[C@H](C(=O)O)[C@@H](c3ccc4c(c3)OCO4)CN2CC(=O)Nc2c(CC)cccc2CC)cc1` has a remaining binding of 79% (cell-free assay, competition with immobilised ligand; 1 µM).
`COc1cc2ncnc(Nc3ccc(Oc4ccccc4)c(C)c3C)c2cc1OC` gave an inhibition of 76% (enzyme activity, inhibitor; 1 µM).
With `CCCCNc1ncc2c(-c3ccc(F)cc3)nn(C[C@H]3CC[C@H](N)CC3)c2n1` the inhibition was 77.8% (target engagement in cells, inhibitor, chemoproteomics; 20 mM).
`Cc1ccc(NC(=O)c2ccc(C)c(C(F)(F)F)c2)cc1C#Cc1nn(C2CCC(O)CC2)c2ncnc(N)c12` (stereo not shown) has a remaining signal of 4% (cell-free assay; 10 µM).
With `C[C@@]1(Cc2ccc(C#N)cc2)C(=O)N(c2cc(Cl)cc(Cl)c2)c2ncc(C(=O)NC3(c4nc(C5CCC5)no4)CC3)n21` the remaining binding was 100% (cell-free assay, competition with immobilised ligand; 1 µM).
`c1ccc(CNc2nc(N3CCOc4ccccc43)nc3c2CCCC3)cc1` has an inhibition of 0.8% (target engagement in cells, inhibitor, chemoproteomics; 20 mM).
